Measurements from ChEMBL document CHEMBL1154612, “Discovery and validation of a series of aryl sulfonamides as selective inhibitors of tissue-nonspecific alkaline phosphatase (TNAP)” (J Med Chem, 2009).
≈ marks a conversion by molar mass, not a printed value. Each block holds one compound with its values, some of them ahead of it.

What was measured:
[1] = molecular target: T1, Alkaline phosphatase, tissue-nonspecific isozyme (Homo sapiens, UniProt P05186); assay: Inhibition of TNAP transfected in african green monkey COS1 cells by luminescent assay
T1 sequence (P05186 whole entry): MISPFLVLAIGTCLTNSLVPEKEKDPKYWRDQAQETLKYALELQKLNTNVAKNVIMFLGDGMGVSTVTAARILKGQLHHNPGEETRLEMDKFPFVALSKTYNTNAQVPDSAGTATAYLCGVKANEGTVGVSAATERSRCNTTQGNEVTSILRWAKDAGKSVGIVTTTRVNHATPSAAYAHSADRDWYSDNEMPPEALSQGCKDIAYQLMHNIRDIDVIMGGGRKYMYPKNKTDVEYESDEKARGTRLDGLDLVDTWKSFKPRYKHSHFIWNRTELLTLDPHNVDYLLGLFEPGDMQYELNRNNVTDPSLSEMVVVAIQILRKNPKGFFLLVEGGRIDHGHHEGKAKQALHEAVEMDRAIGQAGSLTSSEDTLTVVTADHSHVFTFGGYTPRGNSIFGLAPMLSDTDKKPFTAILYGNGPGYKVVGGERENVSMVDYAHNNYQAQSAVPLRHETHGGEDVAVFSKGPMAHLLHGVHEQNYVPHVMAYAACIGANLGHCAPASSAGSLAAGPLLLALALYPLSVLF

[2] = Permeability by PAMPA assay; format: ADME
[3] = Metabolic stability in rat liver microsomes after 30 mins; format: ADME, Microsome; settings: read-out: Stability
Method in brief: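 Compounds incubated in triplicate with pooled rat liver microsomes plus NADPH at 37 °C for 30 min. Reported as percent remaining.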

[4] = Metabolic stability in rat plasma after 30 mins; format: ADME, cell-free; settings: read-out: Stability
Method in brief: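 Compounds incubated in fresh rat plasma at 37 °C for 30 min. Reported as percent remaining.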

[5] = Solubility at pH 7.4 by direct UV method; format: physicochemical; settings: buffer
Method in brief: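 Direct UV kinetic solubility in aqueous buffer at pH 7.4, in duplicate. Samples held at room temperature for at least 18 h, then filtered to remove precipitate. UV absorbance (250-498 nm) compared with spectra of precipitation-free reference solutions.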

[6] = Cmax in rat at 4.13 mg/kg, sc; format: ADME, organism-based; parameters: dose 4.13 mg/kg, route subcutaneous; settings: in vivo
Method in brief: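 Rats dosed subcutaneously with 400 microliters of a […] solution (4.13 mg/kg) in 50% DMSO in normal saline. Blood drawn and frozen immediately, plasma kept at -20 °C. Compound quantified by LC-MS/MS (electrospray, C18 reverse-phase, water-acetonitrile gradient) against a 7-point calibration curve built from peak areas of serial dilutions.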

[7] = molecular target: T2, Ectonucleotide pyrophosphatase/phosphodiesterase family member 1 (Homo sapiens) (UniProt P22413); assay: Inhibition of NPP1; settings: concentration not given here
T2 sequence (whole entry): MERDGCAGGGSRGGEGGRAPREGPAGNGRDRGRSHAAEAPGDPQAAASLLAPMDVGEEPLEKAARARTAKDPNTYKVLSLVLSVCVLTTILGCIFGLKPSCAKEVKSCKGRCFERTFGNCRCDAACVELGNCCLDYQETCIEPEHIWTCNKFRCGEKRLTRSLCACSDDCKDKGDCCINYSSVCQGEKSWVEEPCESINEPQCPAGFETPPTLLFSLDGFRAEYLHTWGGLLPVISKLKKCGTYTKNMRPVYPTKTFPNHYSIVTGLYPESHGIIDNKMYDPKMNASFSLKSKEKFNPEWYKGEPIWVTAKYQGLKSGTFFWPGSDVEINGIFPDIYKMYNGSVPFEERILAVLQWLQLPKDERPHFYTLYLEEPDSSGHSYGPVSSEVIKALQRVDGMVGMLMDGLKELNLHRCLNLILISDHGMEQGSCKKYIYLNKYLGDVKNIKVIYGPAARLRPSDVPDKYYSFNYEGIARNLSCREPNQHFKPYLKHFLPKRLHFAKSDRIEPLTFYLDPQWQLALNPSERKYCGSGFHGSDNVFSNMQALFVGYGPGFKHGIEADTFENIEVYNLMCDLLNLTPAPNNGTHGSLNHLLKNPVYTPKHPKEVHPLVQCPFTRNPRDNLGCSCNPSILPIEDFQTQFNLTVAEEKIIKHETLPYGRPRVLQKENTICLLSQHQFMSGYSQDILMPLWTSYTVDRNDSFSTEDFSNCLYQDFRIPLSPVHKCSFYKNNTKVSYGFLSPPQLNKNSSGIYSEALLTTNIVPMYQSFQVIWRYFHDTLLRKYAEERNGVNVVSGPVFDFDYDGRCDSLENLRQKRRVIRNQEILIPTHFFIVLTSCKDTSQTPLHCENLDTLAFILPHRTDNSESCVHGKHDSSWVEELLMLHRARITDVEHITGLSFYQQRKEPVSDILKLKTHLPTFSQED
Method in brief: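 NPP1 activity with 5 mM pNP-TMP in 50 mM Tris pH 7.4 or 100 mM Tris pH 8.9 with 2 mM MgCl2 at 37 °C. Reaction started with enzyme and stopped with 1 M NaOH at set times. p-Nitrophenolate read at 410 nm, in triplicate, with no-enzyme controls. Inhibitor tested at 10 μM final.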

[8] = molecular target: T3, Phosphoethanolamine/phosphocholine phosphatase (Homo sapiens) (UniProt Q8TCT1); assay: Inhibition of PHOSPHO1 assessed as inorganic phosphate release; settings: concentration not given here
T3 sequence (whole entry): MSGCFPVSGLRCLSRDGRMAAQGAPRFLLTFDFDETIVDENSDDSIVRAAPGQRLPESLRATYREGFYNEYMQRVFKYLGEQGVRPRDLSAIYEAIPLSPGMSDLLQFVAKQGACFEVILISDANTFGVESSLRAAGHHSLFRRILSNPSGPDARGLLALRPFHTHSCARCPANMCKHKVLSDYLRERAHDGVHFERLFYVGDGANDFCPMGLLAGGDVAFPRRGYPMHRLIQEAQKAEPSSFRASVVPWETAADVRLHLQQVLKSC

[9] = molecular target: Intestinal-type alkaline phosphatase (Homo sapiens, UniProt P09923); assay: Inhibition of IAP by luminescent assay
Chain of Intestinal-type alkaline phosphatase (P09923 whole entry): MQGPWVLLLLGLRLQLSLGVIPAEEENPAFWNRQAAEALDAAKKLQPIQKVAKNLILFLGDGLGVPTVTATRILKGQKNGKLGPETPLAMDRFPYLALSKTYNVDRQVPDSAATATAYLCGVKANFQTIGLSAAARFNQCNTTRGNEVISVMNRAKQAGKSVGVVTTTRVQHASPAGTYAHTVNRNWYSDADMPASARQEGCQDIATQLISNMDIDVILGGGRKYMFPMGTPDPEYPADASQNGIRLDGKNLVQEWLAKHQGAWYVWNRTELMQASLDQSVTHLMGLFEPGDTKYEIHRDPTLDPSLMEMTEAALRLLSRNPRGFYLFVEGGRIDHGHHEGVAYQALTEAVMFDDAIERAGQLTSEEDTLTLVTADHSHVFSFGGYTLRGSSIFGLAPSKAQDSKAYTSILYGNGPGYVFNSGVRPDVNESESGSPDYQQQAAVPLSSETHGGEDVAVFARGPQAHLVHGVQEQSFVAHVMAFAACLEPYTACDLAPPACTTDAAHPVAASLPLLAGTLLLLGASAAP

IC50 [1]: 510 nM
SMILES: COc1cc(C)c(Cl)cc1S(=O)(=O)Nc1cccnc1

IC50 [1]: 1850 nM | permeability [2]: 83% | remaining at 0.5 h [3]: 39% | remaining at 0.5 h [4]: 98% | solubility kinetic [5]: 28.5 µg/mL (≈ 102 µM)
SMILES: COc1ccc(C)cc1S(=O)(=O)Nc1cccnc1

IC50 [1]: 1130 nM
SMILES: CCOc1ccc(C)cc1S(=O)(=O)Nc1cccnc1

IC50 [1]: 690 nM
SMILES: CCOc1cc(C)c(Cl)cc1S(=O)(=O)Nc1cccnc1

IC50 [1]: 650 nM | permeability [2]: 7% | remaining at 0.5 h [3]: 48% | remaining at 0.5 h [4]: 91% | solubility kinetic [5]: 71.6 µg/mL (≈ 218 µM)
SMILES: COc1ccc(C)cc1S(=O)(=O)Nc1cnc2ccccc2c1

IC50 [1]: 1060 nM
SMILES: COc1ccc(OC)c(S(=O)(=O)Nc2cccnc2)c1

IC50 [1]: 1290 nM
SMILES: COc1ccc(F)cc1S(=O)(=O)Nc1cccnc1

SMILES: COc1ccc(OC)c(S(=O)(=O)Nc2cnc3ccccc3c2)c1
Cmax [6]: 1500 ng/mL | permeability [2]: 58% | remaining at 0.5 h [3]: 78% | remaining at 0.5 h [4]: 97% | inhibition [7]: < 9.5% | solubility kinetic [5]: 138 µg/mL (≈ 401 µM) | inhibition [8]: < 7.4% | IC50 [9]: > 100 µM

IC50 [1]: 3160 nM | permeability [2]: 51% | remaining at 0.5 h [3]: 68% | remaining at 0.5 h [4]: 99% | solubility kinetic [5]: 1.1 µg/mL (≈ 3.56 µM)
SMILES: COc1cc([N+](=O)[O-])ccc1S(=O)(=O)Nc1cccnc1

IC50 [1]: 1490 nM
SMILES: COc1cc(S(=O)(=O)Nc2cccnc2)c(OC)cc1C

IC50 [1]: > 10000 nM
SMILES: COc1ccc(OC)c(CNc2cnc3ccccc3c2)c1

IC50 [1]: 740 nM | permeability [2]: 11% | remaining at 0.5 h [3]: 56% | remaining at 0.5 h [4]: 96% | solubility kinetic [5]: 178 µg/mL (≈ 495 µM)
SMILES: COc1cc([N+](=O)[O-])ccc1S(=O)(=O)Nc1cnc2ccccc2c1

IC50 [1]: 540 nM
SMILES: CCOc1ccc(Cl)cc1S(=O)(=O)Nc1cccnc1

IC50 [1]: > 10000 nM
SMILES: COc1ccc(OC)c(S(=O)(=O)Nc2ccc3ccccc3c2)c1

IC50 [1]: 1550 nM
SMILES: COc1cc(S(=O)(=O)Nc2cccnc2)c(OC)cc1Br

IC50 [1]: > 10000 nM
SMILES: COc1ccc(OC)c(NS(=O)(=O)c2cnc3ccccc3c2)c1

IC50 [1]: 1680 nM
SMILES: COc1cc(C)c(C)cc1S(=O)(=O)Nc1cccnc1

IC50 [1]: > 10000 nM
SMILES: COc1ccc(OC)c(S(=O)(=O)Nc2ccc3ncccc3c2)c1

permeability [2]: 54% | remaining at 0.5 h [3]: 49% | remaining at 0.5 h [4]: 66% | solubility kinetic [5]: 37.9 µg/mL (≈ 96.4 µM)
SMILES: COc1ccc(Br)cc1S(=O)(=O)Nc1cnc2ccccc2c1

IC50 [1]: > 10000 nM
SMILES: COc1cccc(S(=O)(=O)Nc2cnc3ccccc3c2)c1

IC50 [1]: 1130 nM
SMILES: COc1cc(S(=O)(=O)Nc2cccnc2)c(OC)cc1Cl
